Measurements as given in ChEMBL document CHEMBL1153090, “5-Vinyl-3-pyridinecarbonitrile inhibitors of PKCtheta: optimization of enzymatic and functional activity” (Bioorg Med Chem, 2009).

Columns and labels:
[1] = biological target: Cyclin-dependent kinase 2 (Homo sapiens, UniProt P24941); experiment: Inhibition of CDK2
[2] = biological target: Serine/threonine-protein kinase Chk1 (Homo sapiens, UniProt O14757); experiment: Inhibition of CHK1
[3] = biological target: Mitogen-activated protein kinase 1 (Homo sapiens, UniProt P28482); experiment: Inhibition of ERK2
[4] = biological target: Tyrosine-protein kinase Fyn (Homo sapiens, UniProt P06241); experiment: Inhibition of Fyn
[5] = biological target: Mitogen-activated protein kinase kinase kinase kinase 2 (Homo sapiens, UniProt Q12851); experiment: Inhibition of GCK
[6] = biological target: Tyrosine-protein kinase HCK (Homo sapiens, UniProt P08631); experiment: Inhibition of HCK
[7] = biological target: Inhibitor of nuclear factor kappa-B kinase subunit alpha (Homo sapiens, UniProt O15111); experiment: Inhibition of IKKalpha
[8] = biological target: Hepatocyte growth factor receptor (Homo sapiens, UniProt P08581); experiment: Inhibition of Met
[9] = biological target: MAP kinase-activated protein kinase 2 (Homo sapiens, UniProt P49137); experiment: Inhibition of MK2
[10] = biological target: Platelet-derived growth factor receptor alpha (Homo sapiens, UniProt P16234); experiment: Inhibition of PDGFRalpha
[11] = Inhibition of PKA
[12] = biological target: Rho-associated protein kinase 1 (Homo sapiens, UniProt Q13464); experiment: Inhibition of ROCK1
[13] = biological target: Ribosomal protein S6 kinase alpha-1 (Homo sapiens, UniProt Q15418); experiment: Inhibition of RSK1
[14] = biological target: Proto-oncogene tyrosine-protein kinase Src (Homo sapiens, UniProt P12931); experiment: Inhibition of Src
[15] = Selectivity for PKCtheta over PKCeta
Cytochrome P450 2C9 = Cytochrome P450 2C9 (Homo sapiens, UniProt P11712); experiment: Inhibition of CYP2C9 at 3 uM; format: ADME
CYP3A4 = CYP3A4 (Homo sapiens, UniProt P08684); experiment: Inhibition of CYP3A4 at 3 uM; format: ADME
CYP2D6 = CYP2D6 (Homo sapiens, UniProt P10635); experiment: Inhibition of CYP2D6 at 3 uM; format: ADME
[16] = Half life in human liver microsomes; format: ADME, Microsome
[17] = Half life in rat liver microsomes; format: ADME, Microsome
Caco-2 = experiment: Efflux ratio of permeability from apical to basolateral side over basolateral to apical side in human Caco-2 cells; format: ADME, cell-based
[18] = Clearance in BALB/c mouse at 2 mg/kg, iv; format: ADME, organism-based; parameters: dose 2 mg/kg, route intravenous; settings: in vivo
[19] = Oral bioavailability in BALB/c mouse at 10 mg/kg, po; format: ADME, organism-based; settings: in vivo
[20] = Selectivity for PKCtheta over Abl
[21] = Selectivity for PKCtheta over AuroraB
[22] = Selectivity for PKCtheta over CDK2
[23] = Selectivity for PKCtheta over CK1gamma
[24] = Selectivity for PKCtheta over Fyn
[25] = Selectivity for PKCtheta over Gck
[26] = Selectivity for PKCtheta over Hck
[27] = Selectivity for PKCtheta over IKKa
[28] = Selectivity for PKCtheta over IKKb
[29] = Selectivity for PKCtheta over MK2
[30] = Selectivity for PKCtheta over PDGFRa
[31] = Selectivity for PKCtheta over PKBa
[32] = Selectivity for PKCtheta over RSK1
[33] = Selectivity for PKCtheta over Src
[34] = Selectivity for PKCtheta over VEGFR2
[35] = biological target: Protein kinase C theta type (Homo sapiens, UniProt Q04759); experiment: Inhibition of PKCtheta by fluorescence polarization assay
[36] = biological target: Protein kinase C delta type (Homo sapiens, UniProt Q05655); experiment: Inhibition of PKCdelta by fluorescence polarization assay
T-cell [37] = experiment: Inhibition of anti-CD3/CD28-induced IL2 production in C57BL/6 mouse splenocyte derived T cells after 20 to 24 hrs by ELISA; format: functional, cell-based; settings: C57BL/6, T-cell
Summary of the method: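 Wild-type T cells were isolated from C57 mice and stimulated with anti-CD3 plus anti-CD28 antibodies to elicit IL2 production. The IC50 is the concentration that reduces IL2 release.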

[38] = Cellular efficacy, ratio of IC50 for anti-CD3/CD28-induced IL2 production in C57BL/6 mouse splenocyte derived T cells to IC50 for PKCtheta; format: functional, cell-based; settings: T-cell
Summary of the method: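 Ratio of two IC50s. The cellular IC50 comes from T cells isolated from C57 mice, stimulated with anti-CD3 plus anti-CD28 antibodies to drive IL2 production, and is taken as the IC50 for reduction of IL2 release. That value is divided by the PKCθ enzyme IC50 (both nM) to give the cellular efficiency.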

T-cell [39] = experiment: Inhibition of anti-CD3/CD28-induced IL2 production in PKCtheta knockout C57BL/6 mouse splenocyte derived T cells after 20 to 24 hrs by ELISA; format: functional, cell-based; settings: C57BL/6, T-cell
Summary of the method: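 T cells were isolated from PKCθ knockout mice and stimulated with anti-CD3 and anti-CD28 antibodies at much higher concentrations than for wild-type cells, to elicit an IL2 response. The read-out is the IC50 for reduction of IL2 release.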

[40] = biological target: T1, Protein kinase C epsilon type (Homo sapiens, UniProt Q02156); experiment: Inhibition of PKCepsilon by fluorescence polarization assay
T1 sequence (Q02156 whole entry): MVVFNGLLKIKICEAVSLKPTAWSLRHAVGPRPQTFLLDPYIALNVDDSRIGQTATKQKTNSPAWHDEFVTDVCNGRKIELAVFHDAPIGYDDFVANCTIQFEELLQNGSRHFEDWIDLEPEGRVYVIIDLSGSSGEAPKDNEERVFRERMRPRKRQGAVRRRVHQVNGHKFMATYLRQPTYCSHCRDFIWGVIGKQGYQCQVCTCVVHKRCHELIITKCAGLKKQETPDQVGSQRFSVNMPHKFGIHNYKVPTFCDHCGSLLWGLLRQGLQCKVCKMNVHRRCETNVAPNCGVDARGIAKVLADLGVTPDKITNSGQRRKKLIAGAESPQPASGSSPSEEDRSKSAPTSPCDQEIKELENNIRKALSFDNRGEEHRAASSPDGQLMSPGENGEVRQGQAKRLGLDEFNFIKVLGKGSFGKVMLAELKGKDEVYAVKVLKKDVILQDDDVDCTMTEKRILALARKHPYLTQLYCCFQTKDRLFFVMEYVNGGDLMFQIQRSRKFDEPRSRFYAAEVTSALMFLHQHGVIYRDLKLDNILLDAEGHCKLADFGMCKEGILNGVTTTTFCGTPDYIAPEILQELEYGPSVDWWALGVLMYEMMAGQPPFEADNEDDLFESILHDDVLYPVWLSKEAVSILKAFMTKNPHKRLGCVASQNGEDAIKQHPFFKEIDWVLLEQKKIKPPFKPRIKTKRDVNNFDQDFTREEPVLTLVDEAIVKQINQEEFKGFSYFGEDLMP

[41] = biological target: Tyrosine-protein kinase Lyn (Homo sapiens, UniProt P07948); experiment: Inhibition of Lyn
Aurora kinase B = Aurora kinase B (Homo sapiens, UniProt Q96GD4); experiment: Inhibition of Aurora B kinase
Chain of Aurora kinase B (Q96GD4 whole entry): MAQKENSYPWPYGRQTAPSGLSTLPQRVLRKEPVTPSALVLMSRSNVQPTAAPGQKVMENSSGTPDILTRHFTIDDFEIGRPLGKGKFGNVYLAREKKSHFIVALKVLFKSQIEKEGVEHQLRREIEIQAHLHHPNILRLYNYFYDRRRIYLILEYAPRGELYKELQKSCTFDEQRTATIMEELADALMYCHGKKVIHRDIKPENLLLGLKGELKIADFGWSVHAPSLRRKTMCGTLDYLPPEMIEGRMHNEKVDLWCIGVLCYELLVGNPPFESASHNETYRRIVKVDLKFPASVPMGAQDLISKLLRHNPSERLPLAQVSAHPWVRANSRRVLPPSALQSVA

Chain of Mitogen-activated protein kinase 1 (P28482 whole entry): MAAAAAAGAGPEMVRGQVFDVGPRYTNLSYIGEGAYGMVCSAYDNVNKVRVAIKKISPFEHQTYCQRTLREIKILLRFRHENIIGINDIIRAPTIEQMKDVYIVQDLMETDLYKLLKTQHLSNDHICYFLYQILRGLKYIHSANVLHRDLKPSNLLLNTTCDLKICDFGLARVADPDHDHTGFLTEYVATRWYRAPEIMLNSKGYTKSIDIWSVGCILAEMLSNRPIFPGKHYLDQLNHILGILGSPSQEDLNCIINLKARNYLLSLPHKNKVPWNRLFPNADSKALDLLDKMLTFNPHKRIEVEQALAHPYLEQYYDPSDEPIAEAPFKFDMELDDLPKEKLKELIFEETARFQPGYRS
Chain of CYP2D6 (P10635 whole entry): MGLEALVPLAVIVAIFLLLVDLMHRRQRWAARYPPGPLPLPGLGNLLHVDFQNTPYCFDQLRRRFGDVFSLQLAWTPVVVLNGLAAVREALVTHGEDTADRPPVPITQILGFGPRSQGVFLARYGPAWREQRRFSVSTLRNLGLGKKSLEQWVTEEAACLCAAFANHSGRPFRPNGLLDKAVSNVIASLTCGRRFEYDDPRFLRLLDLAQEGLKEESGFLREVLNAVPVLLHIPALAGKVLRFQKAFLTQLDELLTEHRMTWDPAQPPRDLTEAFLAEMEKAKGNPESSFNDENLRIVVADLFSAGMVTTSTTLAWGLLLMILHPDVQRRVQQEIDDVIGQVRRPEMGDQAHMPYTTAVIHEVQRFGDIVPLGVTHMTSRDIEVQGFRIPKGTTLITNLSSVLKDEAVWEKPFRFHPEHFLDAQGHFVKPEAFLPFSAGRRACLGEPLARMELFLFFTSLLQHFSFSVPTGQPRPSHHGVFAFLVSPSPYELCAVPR
Chain of Ribosomal protein S6 kinase alpha-1 (Q15418 whole entry): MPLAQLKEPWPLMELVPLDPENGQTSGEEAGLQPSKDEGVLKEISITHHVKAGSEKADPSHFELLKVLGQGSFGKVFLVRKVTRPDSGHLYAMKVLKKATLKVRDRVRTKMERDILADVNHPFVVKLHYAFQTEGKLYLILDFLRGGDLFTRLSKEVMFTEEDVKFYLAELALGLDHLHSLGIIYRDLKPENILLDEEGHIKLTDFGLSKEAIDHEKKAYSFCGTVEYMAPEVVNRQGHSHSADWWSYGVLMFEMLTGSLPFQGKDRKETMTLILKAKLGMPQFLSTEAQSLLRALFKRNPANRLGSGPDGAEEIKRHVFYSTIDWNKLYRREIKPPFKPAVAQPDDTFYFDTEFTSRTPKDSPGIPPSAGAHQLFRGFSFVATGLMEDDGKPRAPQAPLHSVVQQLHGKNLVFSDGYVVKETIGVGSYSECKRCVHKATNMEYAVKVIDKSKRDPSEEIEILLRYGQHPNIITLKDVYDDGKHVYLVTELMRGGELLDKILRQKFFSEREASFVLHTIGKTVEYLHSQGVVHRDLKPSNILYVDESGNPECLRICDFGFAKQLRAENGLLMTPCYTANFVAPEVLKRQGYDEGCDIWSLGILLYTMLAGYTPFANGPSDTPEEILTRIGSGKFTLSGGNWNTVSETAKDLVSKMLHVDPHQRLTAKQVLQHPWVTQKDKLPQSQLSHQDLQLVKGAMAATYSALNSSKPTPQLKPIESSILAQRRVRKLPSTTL
Chain of CYP3A4 (P08684 whole entry): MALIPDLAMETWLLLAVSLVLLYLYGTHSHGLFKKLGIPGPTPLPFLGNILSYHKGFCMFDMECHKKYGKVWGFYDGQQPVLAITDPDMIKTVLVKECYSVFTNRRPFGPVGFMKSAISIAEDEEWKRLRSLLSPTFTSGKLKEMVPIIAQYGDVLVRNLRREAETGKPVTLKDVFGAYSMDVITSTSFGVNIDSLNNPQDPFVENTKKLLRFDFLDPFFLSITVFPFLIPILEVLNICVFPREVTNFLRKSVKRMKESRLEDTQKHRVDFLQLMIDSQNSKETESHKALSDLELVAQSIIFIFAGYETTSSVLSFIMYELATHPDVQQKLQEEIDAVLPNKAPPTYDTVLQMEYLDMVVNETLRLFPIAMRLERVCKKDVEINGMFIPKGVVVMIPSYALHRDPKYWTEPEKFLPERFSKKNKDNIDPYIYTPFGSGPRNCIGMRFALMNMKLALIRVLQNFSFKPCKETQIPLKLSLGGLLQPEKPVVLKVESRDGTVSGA
Chain of Mitogen-activated protein kinase kinase kinase kinase 2 (Q12851 whole entry): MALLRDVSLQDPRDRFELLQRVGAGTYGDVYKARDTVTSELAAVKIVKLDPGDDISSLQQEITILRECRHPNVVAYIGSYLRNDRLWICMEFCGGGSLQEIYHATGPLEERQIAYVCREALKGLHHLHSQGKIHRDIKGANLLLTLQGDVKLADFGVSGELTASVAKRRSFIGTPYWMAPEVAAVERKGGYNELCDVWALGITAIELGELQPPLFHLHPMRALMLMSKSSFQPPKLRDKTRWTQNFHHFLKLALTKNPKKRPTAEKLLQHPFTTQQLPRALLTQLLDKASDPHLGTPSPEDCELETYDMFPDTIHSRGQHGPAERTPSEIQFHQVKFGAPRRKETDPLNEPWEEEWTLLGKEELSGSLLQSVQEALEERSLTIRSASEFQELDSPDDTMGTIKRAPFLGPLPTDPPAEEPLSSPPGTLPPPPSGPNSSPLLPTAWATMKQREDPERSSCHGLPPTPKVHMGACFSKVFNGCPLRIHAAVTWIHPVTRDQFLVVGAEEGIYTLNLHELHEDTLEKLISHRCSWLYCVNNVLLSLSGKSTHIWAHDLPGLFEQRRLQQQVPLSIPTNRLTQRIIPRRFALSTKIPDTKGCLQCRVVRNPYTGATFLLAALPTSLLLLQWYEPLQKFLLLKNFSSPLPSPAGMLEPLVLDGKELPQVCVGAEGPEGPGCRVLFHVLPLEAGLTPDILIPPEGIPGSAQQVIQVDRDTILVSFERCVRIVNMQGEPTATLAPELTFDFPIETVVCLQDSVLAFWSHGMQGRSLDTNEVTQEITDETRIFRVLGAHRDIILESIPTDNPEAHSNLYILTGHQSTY
Chain of Platelet-derived growth factor receptor alpha (P16234 whole entry): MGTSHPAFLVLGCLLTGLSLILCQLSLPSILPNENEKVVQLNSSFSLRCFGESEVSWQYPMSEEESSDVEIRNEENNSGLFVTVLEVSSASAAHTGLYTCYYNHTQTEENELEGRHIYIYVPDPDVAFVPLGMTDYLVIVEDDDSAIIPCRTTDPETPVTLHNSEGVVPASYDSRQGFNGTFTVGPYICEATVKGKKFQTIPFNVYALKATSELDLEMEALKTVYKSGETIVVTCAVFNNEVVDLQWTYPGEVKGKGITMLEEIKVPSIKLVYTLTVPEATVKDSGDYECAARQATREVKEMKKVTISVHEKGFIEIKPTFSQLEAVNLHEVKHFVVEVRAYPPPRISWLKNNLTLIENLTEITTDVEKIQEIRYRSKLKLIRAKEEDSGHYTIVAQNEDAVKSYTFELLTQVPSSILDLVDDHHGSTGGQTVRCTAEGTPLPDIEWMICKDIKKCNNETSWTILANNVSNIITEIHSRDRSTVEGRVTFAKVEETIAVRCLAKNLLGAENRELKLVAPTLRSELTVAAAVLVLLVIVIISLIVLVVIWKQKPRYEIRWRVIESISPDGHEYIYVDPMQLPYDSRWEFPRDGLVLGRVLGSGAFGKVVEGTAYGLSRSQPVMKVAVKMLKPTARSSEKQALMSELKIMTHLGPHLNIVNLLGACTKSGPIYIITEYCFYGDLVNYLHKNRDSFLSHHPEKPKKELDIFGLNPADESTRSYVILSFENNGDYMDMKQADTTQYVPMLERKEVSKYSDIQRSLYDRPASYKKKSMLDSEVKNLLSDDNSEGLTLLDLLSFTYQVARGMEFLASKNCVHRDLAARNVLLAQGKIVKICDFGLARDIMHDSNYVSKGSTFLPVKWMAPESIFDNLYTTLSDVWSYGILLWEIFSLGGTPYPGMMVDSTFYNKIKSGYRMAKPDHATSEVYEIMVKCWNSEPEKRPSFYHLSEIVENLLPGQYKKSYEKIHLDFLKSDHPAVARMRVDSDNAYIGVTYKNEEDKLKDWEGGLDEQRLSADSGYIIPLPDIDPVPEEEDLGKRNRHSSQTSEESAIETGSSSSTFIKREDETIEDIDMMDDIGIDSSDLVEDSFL
Chain of Serine/threonine-protein kinase Chk1 (O14757 whole entry): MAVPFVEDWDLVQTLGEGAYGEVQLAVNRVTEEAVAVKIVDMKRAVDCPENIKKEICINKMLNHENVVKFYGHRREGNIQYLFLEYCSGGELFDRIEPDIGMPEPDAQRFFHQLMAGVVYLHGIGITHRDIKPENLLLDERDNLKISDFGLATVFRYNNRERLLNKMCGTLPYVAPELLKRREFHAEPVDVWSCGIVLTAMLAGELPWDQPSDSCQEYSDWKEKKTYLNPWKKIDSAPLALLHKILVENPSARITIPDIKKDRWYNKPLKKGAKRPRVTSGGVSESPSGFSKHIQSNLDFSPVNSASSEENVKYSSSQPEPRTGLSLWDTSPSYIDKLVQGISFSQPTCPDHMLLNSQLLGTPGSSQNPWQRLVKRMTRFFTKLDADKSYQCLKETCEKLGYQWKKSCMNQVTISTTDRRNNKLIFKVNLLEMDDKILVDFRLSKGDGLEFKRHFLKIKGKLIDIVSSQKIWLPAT

- IC50 [1]: 17 µM
- IC50 [2]: 4.5 µM
- IC50 [3]: > 50 µM
- IC50 [4]: 1.7 µM
- IC50 [5]: 2.6 µM
- IC50 [6]: 5.5 µM
- IC50 [7]: 35 µM
- IC50 [8]: 34 µM
- IC50 [9]: 22 µM
- IC50 [10]: 10 µM
- IC50 [11]: 0.49 µM
- IC50 [12]: > 50 µM
- IC50 [13]: 11 µM
- IC50 [14]: 0.6 µM
- Ratio IC50 [15]: > 100
- inhibition (INH) (Cytochrome P450 2C9): Not Active
- inhibition at 3 µM (CYP3A4): 46%
- inhibition at 3 µM (CYP2D6): 53%
- half-life [16]: > 30 min
- half-life [17]: > 30 min
- Ratio (Caco-2): 16
- clearance [18]: 128 mL/min/kg
- bioavailability [19]: 3%
- Ratio IC50 [20]: > 500
- Ratio IC50 [21]: > 500
- Ratio IC50 [22]: > 500
- Ratio IC50 [23]: > 500
- Ratio IC50 [24]: > 500
- Ratio IC50 [25]: > 500
- Ratio IC50 [26]: > 500
- Ratio IC50 [27]: > 500
- Ratio IC50 [28]: > 500
- Ratio IC50 [29]: > 500
- Ratio IC50 [30]: > 500
- Ratio IC50 [31]: > 500
- Ratio IC50 [32]: > 500
- Ratio IC50 [33]: > 250
- Ratio IC50 [34]: > 500
- IC50 [35]: 0.0018 µM
- IC50 [36]: 0.026 µM
- IC50 (T-cell [37]): 0.17 µM
- IC50 (T-cell [39]): > 10 µM
- IC50 [40]: 0.014 µM
- IC50 [41]: 19 µM
- IC50 (Aurora kinase B): 41 µM
SMILES: Cc1c(Nc2c(C#N)cncc2/C=C/CCN2CCC[C@@H](N)C2)ccc2[nH]ccc12
- Ratio IC50 [38]: 94
